# Assay results taken from ChEMBL document CHEMBL1144241, “Deuterium isotope effects for the oxidation of 1-methyl-3-phenyl-3-pyrrolinyl analogues by monoamine oxidase B” (Bioorg Med Chem, 2008).
# What was measured:
# [1] = Metabolic stability in (R)-deprenyl pre-inactivated baboon liver mitochondrial fraction assessed as pyrrolyl oxidation product at 50 uM after 10 mins by HPLC analysis; assay type: ADME, Papio
# Papio [2] = assay: Activity of baboon liver mitochondrial MAOB per mg of mitochondria assessed as oxidation of 1-methyl-3-(4-fluorophenyl-3-pyrroline by HPLC/UV analysis; details: tested as the 2H-labelled form
# Method in brief: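 Baboon liver mitochondrial fraction as MAO-B source (no MAO-A activity; protein by Bradford), 0.15 mg protein/mL, in 100 mM sodium phosphate pH 7.4. Substrate as oxalate salt at eight concentrations, 12.5–2000 µM. Incubated 10 min at 37 °C; stopped with trichloroacetic acid. Pyrrolyl product quantified by HPLC-UV at 270 nm against calibration curve. Triplicates; Michaelis–Menten fit for Km and Vmax (nmol/min-mg mitochondria).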
# Papio [3] = assay: Activity of baboon liver mitochondrial MAOB per mg of mitochondria by HPLC/UV analysis
# Method in brief: (§1)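 Enzyme source was baboon liver mitochondria (no MAO-A inactivation), at 0.15 mg protein/mL in 100 mM sodium phosphate, pH 7.4. Substrate oxalate salts were tested at eight concentrations, 12.5–2000 µM, for 10 min at 37 °C, then stopped with trichloroacetic acid and centrifuged. Pyrrolyl products were measured by HPLC-UV at 270 nm against calibration curves. Initial rates were fitted to Michaelis–Menten, in triplicate, mean ± SEM.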
# Papio [4] = assay: Deuterium isotope effect on Vmax/Km for baboon liver mitochondrial MAOB assessed as oxidation of 1-methyl-3-(4-fluorophenyl-3-pyrroline by HPLC/UV analysis; details: tested as the 2H-labelled form
# Papio [5] = assay: Activity of baboon liver mitochondrial MAOB by HPLC/UV analysis; method in brief: as §1
# Papio [6] = assay: Ratio of Vmax to Km for baboon liver mitochondrial MAOB assessed as oxidation of 1-methyl-3-phenyl-3-pyrroline by HPLC/UV analysis; details: tested as the 2H-labelled form; method in brief: as §1
# [7] = Metabolic stability in (R)-deprenyl pre-inactivated baboon liver mitochondrial fraction assessed as oxidation to 1-methyl-3-phenylpyrrole; assay type: ADME, Papio
# Papio [8] = assay: Activity of baboon liver mitochondrial MAOB per mg of mitochondria assessed as oxidation of 1-methyl-3-phenyl-3-pyrroline by HPLC/UV analysis; details: tested as the 2H-labelled form; method in brief: as §1
D(Km) isotope effect (Papio [2]),D(Vmax) isotope effect (Papio [2]),D(Vmax/Km) isotope effect (Papio [4]),Compound,Activity [1],Vmax (Papio [3]),Vmax (Papio [3]; tested as the 2H-labelled form),Km (Papio [5]),Km (Papio [5]; tested as the 2H-labelled form),Vmax/Km (Papio [6]),Activity [7],Km (Papio [8]),Vmax (Papio [8])
,,,[2H]C1=C(c2ccccc2)C([2H])([2H])N(C)C1([2H])[2H],2.6%,,,,,,,,
1.19,3.98,3.37,CN1CC=C(c2ccc(F)cc2)C1,,15.7 nmol/min,3.96 nmol/min,87.2 µM,73.8 µM,,,,
,,,CN1CC=C(c2ccccc2)C1,,9.07 nmol/min,2.11 nmol/min,118 µM,157 µM,5.71 nmol/min.µM,8.4%,0.8 µM,4.29 nmol/min
